B1: Osa-1-4 twister ribozyme (parent)
chain: CCGCCUAACACUGCCAAUGCCGGUCCCAAGCCCGGAUAAAAGUGGAGGGGGCGG

This passage reports self-cleavage results from the RNAGym collection of RNA variant scans (doi:10.1002/anie.201605470).

The variants in this series derive from B1. The series can be described thus: self-cleavage, relative activity (ratio to wild type); higher = more cleavage; co-transcriptional. In a few lines: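 The 48 positions downstream of the cleavage site in a 54-nucleotide Oryza sativa twister ribozyme template were synthesised at 97 % wild-type base and 1 % of each other base. The template was transcribed in vitro at 37 °C for 2 h, with self-cleavage allowed during transcription. Reads with or without upstream sequence after deep sequencing marked cleavage status, and relative activity is fraction cleaved normalised to wild type.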
For the variant CCGCCUAACACUGCCGAUGCCGGUCCCAAGCCCGGAUAAAAGUGGAGGGGGCAG, the self-cleavage was found to be 0.91.

Turning to CCGCCUAACACUGCCGAUGCCGGUCCCAAGCCCGGAUAAAAGUGGAGGGGGCUG, the self-cleavage was 0.71.

As to CCGCCUAACACUGCCGAUGCCGGUCCCAAGCCCGGAUAAAAGUGGAGGGGGCCG, the self-cleavage turned out to be 0.16.

On to CCGCCUAACACUGCCGAUGCCGGUCCCAAGCCCGGAUAAAAGUAGAGGGGGCGG, for which the self-cleavage was determined as 0.96.

As to CCGCCUAACACUGCCGAUGCCGGUCCCAAGCCCGGAUAAAAGUUGAGGGGGCGG, the self-cleavage stood at 0.95.

For CCGCCUAACACUGCCGAUGCCGGUCCCAAGCCCGGAUAAAAGUCGAGGGGGCGG, the self-cleavage is 0.96.

CCGCCUAACACUGCCGAUGCCGGUCUCAAGCCCGGAUAAAAGUGGAGGGGGCGG: the self-cleavage was 0.93.

For the variant CCGCCUAACACUGCCGAUGCCGGUCGCAAGCCCGGAUAAAAGUGGAGGGGGCGG, the self-cleavage is 0.13.

CCGCCUAACACUGCCGAUGCCGGUCACAAGCCCGGAUAAAAGUGGAGGGGGCGG: the self-cleavage came to 0.08.

As to CCGCCUAACACUGCCGAUGCCGGUCCUAAGCCCGGAUAAAAGUGGAGGGGGCGG, the self-cleavage worked out at 0.37.

As to CCGCCUAACACUGCCGAUGCCGGUCCAAAGCCCGGAUAAAAGUGGAGGGGGCGG, the self-cleavage came out at 0.38.

Regarding CCGCCUAACACUGCCGAUGCCGGUCCGAAGCCCGGAUAAAAGUGGAGGGGGCGG, the self-cleavage was determined as 0.15.

CCGCCUAACACUGCCGAUGCCGUUCCCAAGCCCGGAUAAAAGUGGAGGGGGCGG: the self-cleavage stood at 0.14.

As to CCGCCUAACACUGCCGAUGCCGCUCCCAAGCCCGGAUAAAAGUGGAGGGGGCGG, the self-cleavage was found to be 0.09.

Consider CCGCCUAACACUGCCGAUGCCGAUCCCAAGCCCGGAUAAAAGUGGAGGGGGCGG, for which the self-cleavage was 0.68.

CCGCCUCACACUGCCUAUGCCGGUCCCAAGCCCGGAUAAAAGUGGAGGGGGCGG: the self-cleavage was found to be 0.04.

Turning to CCGCCUGACACUGCCUAUGCCGGUCCCAAGCCCGGAUAAAAGUGGAGGGGGCGG, the self-cleavage came out at 0.27.

CCGCCUAACACUUCCGAUGCCGGUCCCAAGCCCGGAUAAAAGUGGAGGGGGCGG: the self-cleavage came out at 0.04.

Regarding CCGCCUAACACUACCGAUGCCGGUCCCAAGCCCGGAUAAAAGUGGAGGGGGCGG, the self-cleavage was determined as 0.2.

Consider CCGCCUAACACUCCCGAUGCCGGUCCCAAGCCCGGAUAAAAGUGGAGGGGGCGG, for which the self-cleavage was 0.02.

On to CCGCCUAACACUGCCGAUGCCGGUCCCAAGCCCGUAUAAAAGUGGAGGGGGCGG, for which the self-cleavage came out at 0.93.

Turning to CCGCCUAACACUGCCGAUGCCGGUCCCAAGCCCGCAUAAAAGUGGAGGGGGCGG, the self-cleavage was found to be 0.8.

As for CCGCCUAACACUGCCGAUGCCGGUCCCAAGCCCGAAUAAAAGUGGAGGGGGCGG, the self-cleavage came to 0.87.

Take CCGCCUAACACUGCCGAUGCCGGUCCCAAGCCCGGAUAAAAGUGGAGGCGGCGG: the self-cleavage came to 0.08.

CCGCCUAACACUGCCGAUGCCGGUCCCAAGCCCGGAUAAAAGUGGAGGAGGCGG: the self-cleavage stood at 0.27.

Regarding CCGCCUAACACUGCCGAUGCCGGUCCCAAGCCCGGAUAAAAGUGGAGGUGGCGG, the self-cleavage turned out to be 0.3.

As to CCGCCUAACACUGCCGAUGCUGGUCCCAAGCCCGGAUAAAAGUGGAGGGGGCGG, the self-cleavage was 0.98.

Consider CCGCCUAACACUGCCGAUGCAGGUCCCAAGCCCGGAUAAAAGUGGAGGGGGCGG, for which the self-cleavage was 0.8.

Regarding CCGCCUAACACUGCCGAUGCGGGUCCCAAGCCCGGAUAAAAGUGGAGGGGGCGG, the self-cleavage was 0.12.

For the variant CCGCCUAACACUGCCGAUGCCGGUCCCAAGCCCGGAUAAAAGAGGAGGGGGCGG, the self-cleavage turned out to be 0.89.

For the variant CCGCCUAACACUGCCGAUGCCGGUCCCAAGCCCGGAUAAAAGCGGAGGGGGCGG, the self-cleavage amounted to 0.53.

Take CCGCCUAACACUGCCGAUGCCGGUCCCAAGCCCGGAUAAAAGGGGAGGGGGCGG: the self-cleavage was 0.62.

As to CCGCCUAACACAGCCGAUGCCGGUCCCAAGCCCGGAUAAAAGUGGAGGGGGCGG, the self-cleavage is 0.97.

Turning to CCGCCUAACACCGCCGAUGCCGGUCCCAAGCCCGGAUAAAAGUGGAGGGGGCGG, the self-cleavage is 0.53.

CCGCCUAACACGGCCGAUGCCGGUCCCAAGCCCGGAUAAAAGUGGAGGGGGCGG: the self-cleavage worked out at 0.55.

As to CCGCCUAACACUGCCGAUGCCGGUCCCAAGCCCGGAUAAAAGUGGACGGGGCGG, the self-cleavage turned out to be 0.2.

CCGCCUAACACUGCCGAUGCCGGUCCCAAGCCCGGAUAAAAGUGGAUGGGGCGG: the self-cleavage worked out at 0.49.

As to CCGCCUAACACUGCCGAUGCCGGUCCCAAGCCCGGAUAAAAGUGGAAGGGGCGG, the self-cleavage turned out to be 0.6.

For the variant CCGCCUAACACUGCUGAUGCCGGUCCCAAGCCCGGAUAAAAGUGGAGGGGGCGG, the self-cleavage came out at 0.45.

For the variant CCGCCUAACACUGCCGAUGCCGGUCCCAAGCCCGGACAAAAGUGGAGGGGGCGG, the self-cleavage was determined as 1.03.

On to CCGCCUAACACUGCCGAUGCCGGUCCCAAGCCCGGAAAAAAGUGGAGGGGGCGG, for which the self-cleavage was 0.87.

In the case of CCGCCUAACACUGCCGAUGCCGGUCCCAAGCCCGGAGAAAAGUGGAGGGGGCGG, the self-cleavage is 1.02.

Regarding CCGCCUAACACUGCCGAUGCCGGUCCCAAGCCCGGAUAAAAGUGGAGGGGCCGG, the self-cleavage turned out to be 0.22.

With CCGCCUAACACUGCCGAUGCCGGUCCCAAGCCCGGAUAAAAGUGGAGGGGUCGG, the self-cleavage stood at 0.46.

Consider CCGCCUAACACUGCCGAUGCCGGUCCCAAGCCCGGAUAAAAGUGGAGGGGACGG, for which the self-cleavage came to 0.82.

With CCGCCUAACACUGCCUAUGCCGGUCCCAAGCCCGGAUAAAAGUGGAGGGGGCGG, the self-cleavage came out at 0.97.

For CCGCCUAACACUGCCGAUGCCCGUCCCAAGCCCGGAUAAAAGUGGAGGGGGCGG, the self-cleavage was 0.19.

Take CCGCCUAACACUGCCGAUGCCUGUCCCAAGCCCGGAUAAAAGUGGAGGGGGCGG: the self-cleavage was 0.82.

In the case of CCGCCUAACACUGCCGAUGCCAGUCCCAAGCCCGGAUAAAAGUGGAGGGGGCGG, the self-cleavage stood at 1.
